Compounds with a hit are over-represented: about 2.7% of the library has one in this group of screens.
IMP-1 inh: inhibitors of Pseudomonas aeruginosa IMP-1 metallo-beta-lactamase; purified IMP-1, nitrocefin hydrolysis, epi-absorbance fluorescence; 0.45% of 290,000 active; inhibition, % at 5.6 µM;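 active = inhibition above the mean plus 3 SD of all compounds in the same screening run, cut at about 4.5% in these data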;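 note: 0% = IMP-1 with DMSO and 100% = DMSO wells lacking enzyme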
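System: Purified IMP-1 | Read-out basis: Percent enzyme inhibition | Controls: IMP-1 with DMSO as 0%, enzyme-free DMSO as 100% | Replicates: One well per compound | Doses: 5.6 µM nominal single concentration | Detection: Epi-absorbance fluorescence, 480 nm excitation, 530 nm emission | Incubation: 25 °C, 15 min preincubation, 25 min reaction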
PfM18AAP inh: PfM18AAP enzyme inhibition. recombinant PfM18AAP, H-Glu-NHMec fluorogenic cleavage. 1.2% of 290,000 active. inhibition, % at 7.35 µM;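 active = inhibition above the campaign mean inhibition over all tested compounds plus 3 SD, cut at about 28% in these data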;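 note: 0% = plate median of test compound wells and 100% = 2 mM ZnCl2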
CTSL1 counter: blocks F. hepatica cathepsin L1 in PFM18AAP counter-screen; inhibition, % at 5.96 µM; recombinant F. hepatica cathepsin L1, Z-Leu-Arg-MCA fluorescence; 0.49% of 300,000 active;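 active = inhibition above the mean of all tested compounds plus 3 SD, set per screening campaign, cut at about 17% in these data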;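 note: 0% = plate median of test compound wells and 100% = 1 µM Z-Phe-Ala-diazomethylketone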
VIM-2 inh: blocks Pseudomonas aeruginosa VIM-2 metallo-beta-lactamase; purified VIM-2, nitrocefin hydrolysis, epi-absorbance fluorescence; inhibition, % at 5.6 µM; 0.89% of 290,000 active;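 active = inhibition above the mean of all tested compounds plus 3 SD, cutoff set per screening run, cut at about 7.5% in these data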;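 note: red hydrolysis product quenches plate fluorescence so inhibitors raise well fluorescence; 0% = enzyme with DMSO and 100% = DMSO without enzyme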
The depositor's hits bear a star; x = no result shown.

SMILES	IMP-1 inh	PfM18AAP inh	CTSL1 counter	VIM-2 inh
O=[N+]([O-])c1ccc(/C=C/C2=NN(c3ccccc3)C(c3ccco3)C2)o1 (stereo not given)	5.5*	-1	x	5
Cc1cc(SCC(=O)Nc2c(C)n(C)n(-c3ccccc3)c2=O)n2c(nc3ccccc32)c1C#N	-1	-5	x	22*
CCN(CC)CCCOc1nc(C)nc2c1oc1ccccc12	1	-14	x	31*
CC(=O)N(C1=C(Cl)C(=O)c2ccccc2C1=O)C1CCCCC1	-2	-60	23*	0
CCc1nnc(NC(=O)CSc2nc3cccnc3n2Cc2ccccc2)s1	-1	-5	1	-5
COc1cc(/C=N/NC(=O)c2cc3c(ccc4ccccc43)o2)cc(OC)c1O	-3	32*	0	-2
N#Cc1ccccc1N1CCN(C(=O)c2ccc(NC(=O)c3ccc(Br)o3)cc2)CC1	x	x	1	x
COc1cc(C2C(C#N)=C(N)OC3=C2C(=O)CC(C)(C)C3)c([N+](=O)[O-])cc1OC (stereo not given)	2	21	0	4
CCOC(=O)N1CCN(C(=O)CSc2nc(=O)n3ccccc3n2)CC1	x	x	0	x
Cc1ccc(C(=O)N/C(=C\c2ccco2)C(=O)NCCCn2ccnc2)cc1	8.8*	0	-3	-3
CCOc1cc(/C=C2\CCCc3c2nc2ccccc2c3C(=O)O)ccc1OC	6.9*	20	10	3
COc1ccc(F)cc1C(=O)C1CCCN(C(=O)Cc2c(C)noc2C)C1 (stereo not given)	-1	-1	-3	8.3*
CCN(CC)S(=O)(=O)c1ccc(S(=O)(=O)N2CCN(CCC#N)CC2)cc1	-3	-2	-2	0
Clc1ccc(/C=N/Nc2ncnc3nc[nH]c23)cc1	-6	0	5	5
O=C1/C(=C/C=C/c2ccco2)SC(=S)N1NS(=O)(=O)c1ccccc1	-2	26	12	1
Cc1ccc(S(=O)(=O)N/N=C/c2cccn2-c2ccc(Cl)cc2)cc1	-3	-9	2	-2
N#CCC(=O)N/N=C/c1cccc(Oc2ccccc2)c1	-3	30*	2	-4
Cc1cc(/C=C2/C(=O)N(C)C(=S)N2C)c(C)n1C1CC1	-1	10	2	-3
C=CCn1c2ccccc2c2nnc(SCCN3CCOCC3)nc21	-2	18	-2	12*
COc1ccc(C2C(C(N)=O)=C(C)Nc3nc(-c4ccccc4Cl)nn32)c(OC)c1 (stereo not given)	-2	0	-2	0
O=C(CN1CCN(c2ccc(C(F)(F)F)cn2)CC1)NCc1ccc2c(c1)OCO2	-3	7	2	-2
COc1cccc(-c2nc(-c3ccc4c(c3)-c3ccccc3S4(=O)=O)c(-c3ccccc3)[nH]2)c1OC	4.8*	-3	4	-2
CCn1c(=S)sc2c(=O)n(CC(=O)NCCCc3ccccc3)c(C)nc21	12*	-4	1	-5
CC(C)=NNc1cc([N+](=O)[O-])cc2c1C(=O)N(C)S2=O (stereo not given)	-5	30*	-1	-4
CNC(=O)COC(=O)c1ccc([N+](=O)[O-])cc1Cl	-2	-8	18*	0
SMILES	IMP-1 inh	PfM18AAP inh	CTSL1 counter	VIM-2 inh
Fc1cccc(Nc2nc(N3CCOCC3)nc(N3CCOCC3)n2)c1	-2	1	1	-1
Clc1ccc(N/N=C/c2cccnc2)cc1	-3	4	17*	-4
COc1ccc(CCNC(=O)c2cc(C3CC3)on2)cc1OC	-4	-16	4	0
CC(=O)N(C1=C(N)C(=O)c2ccccc2C1=O)c1ccccc1	-2	1	30*	-1
CN1C(=O)CC(N2CCC(c3nc4ccccc4s3)CC2)C1=O (stereo not given)	-4	2	19*	-4
CCc1nc(N[C@@H](Cc2c[nH]c3ccccc23)C(=O)O)c2oc3ccccc3c2n1	-3	2	-2	-1
CCn1cc(C(=O)Nc2ncccc2O)c(=O)c2cc(F)c(N3CCN(C(=O)c4ccco4)CC3)cc21	8.0*	13	7	1
CCn1cc(C(=O)NCCCN2CCC(C)CC2)c2cc(OC)c(OC)cc2c1=O	0	-10	-2	1
Cc1cc(-c2cc(C(=O)Nc3ccccc3)on2)nc(NC2CCCC2)n1	x	x	-3	x
O=C(Cc1ccccc1)NCC(=O)OCC(=O)c1cccc([N+](=O)[O-])c1	1	6	-10	1
CCCCN(C)CCNC(=O)c1cc2c(-c3cccc(OC)c3)nn(C)c2s1	-3	-1	6	10*
COc1ccccc1NC(=O)COc1ccc(-c2nn(C)c(=O)c3ccccc23)cc1	-1	1	-1	6
O=C(NC1CC1)c1cc(-c2ccccn2)nc2ccccc12	-3	5	-1	-4
COc1cccc(/C=C2/SC(=O)N(C)C2=O)c1OCc1ccc(C(=O)O)cc1	-2	29*	5	-4
CCCN(CCC)C1=N/C(=C\c2ccco2)C(=O)N1c1ccccc1	0	5	2	-3
CCOc1nc(NCCO)nc(Nc2cc(Cl)ccc2OC)n1	-1	2	2	4

Screening data: PubChem, The Scripps Research Institute Molecular Screening Center
